How the values were obtained:
[1] = system: TLR4-mediated NLRP3 inflammasome; test: NLRP3 inflammasome activation, IL-1β secretion, LPS-primed THP-1 cells; type: cell-based, human; conditions: THP-1 primed with LPS, activated with Nigericin; n ≥ 3
[2] = system: hMNCs; test: Cell viability, hMNCs; type: cell-based, human
[3] = system: IL-1 receptor (IL-1R); test: IL-8 secretion, IL-1β-activated THP-1 cells; type: cell-based, human; conditions: THP-1 activated with IL-1β
[4] = system: TLR4; test: NO secretion assay, LPS-stimulated mBMDMs; type: cell-based, mouse
How it was run: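 Bone marrow macrophages from C57BL/6J femurs/tibiae, differentiated with M-CSF (25 ng/ml) for 3–4 days and replated 24 h before use. Seeded at 2 × 10^5/well, grown overnight. Pretreated with test compound for 1 h, then co-treated with LPS. Extracellular NO in supernatant measured with a nitric oxide detection kit by absorbance at 550 nm.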

[5] = system: TLR4 (HEK-Blue™ hTLR4 cells); test: SEAP activity assay; type: cell-based, human; conditions: LPS-stimulated; absorbance at 620 nm; n ≥ 3
How it was run: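 Seeded at 2 × 10^5/well (24-well) and grown overnight, then treated with a range of test-compound concentrations with or without LPS. Supernatants heat-treated at 65 °C for 10 min. SEAP (NF-κB reporter) detected with HEK-Blue detection medium.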

[6] = system: mice with IMQ-induced psoriasis-like disease; test: Imiquimod; type: in vivo, mouse (C57BL/6)
How it was run: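 C57BL/6 mice (6–7 weeks, specific-pathogen-free) given 62·5 mg of 5% imiquimod cream topically for 5 consecutive days; controls left untreated. Test compound (10 or 50 nmol/g) or PBS given daily, and methotrexate (10 μg/g) as reference, all starting 1 day before the cream. Mice killed after 5 days. Back-skin severity scored on a PASI-based scale.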

[7] = system: CIA mice; test: Micro-CT and histology of knee joints, CIA model; type: in vivo, mouse (DBA/1 J)
How it was run: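 DBA/1J collagen-induced arthritis mice, dosed i.p. daily from day 22. Knee bone samples fixed in 10% formalin and scanned by in vivo micro-CT. Bone mineral density measured at 1 mm below the top of the tibia within a set region of interest. Joint sections stained with H&E and examined for synovial hyperplasia, pannus, immune-cell infiltration and joint-space narrowing.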

[8] = system: TLR4; test: Quantitative RT-PCR, LPS-stimulated THP-1 cells; type: cell-based, human; conditions: TIP3 50 μM 1 h, then LPS 4 h; normalized to GAPDH
How it was run: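 THP-1 cells pretreated with test compound (50 μM) for 1 h, then LPS (100 ng/ml) added for 4 h. Total RNA extracted with TRIzol and cDNA synthesised. SYBR Green qPCR run with primers for IL-1β, IL-6, IL-8, TNF-α, with β-actin and GAPDH as references. Relative expression calculated by the ΔΔCt method.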

[9] = system: CIA mice; test: Collagen-induced arthritis; type: in vivo, mouse (DBA/1 J)
How it was run: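 Male DBA/1J mice (6–7 weeks, 20–23 g) immunised at tail base with 100 μg chicken type II collagen in an equal volume of complete Freund's adjuvant (day 0), boosted day 20. Groups of n = 7. Test compound (2·5 or 10 nmol/g) or methotrexate (2 mg/kg) in saline given i.p. once daily from day 22. Body weight, paw volume and arthritis index tracked. […] (maximum 16), twice weekly.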

[10] = system: mice with IMQ-induced psoriasis-like disease; test: Histology and immunohistochemistry of back skin, psoriasis model; type: in vivo, mouse (C57BL/6)
How it was run: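 Back-skin lesions from imiquimod-treated C57BL/6 mice fixed in 4% paraformaldehyde, paraffin-embedded and sectioned at 7 μm. H&E staining used for epidermal/dermal thickness, measured by microscopy. Immunohistochemistry done with HRP/DAB detection using primary antibodies to CD68, CD4 and IL-17.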

[11] = system: TLR4; test: Cytokine ELISA, LPS-stimulated RAW264.7 cells; type: cell-based, murine; conditions: n ≥ 3
How it was run: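 Murine macrophages seeded at 2 × 10^5/well (96-well) or 5 × 10^5/well (24-well) and grown overnight, then treated with test compound and LPS. After 24 h treatment, secreted IFN-β was measured by pre-coated mouse IFN-β ELISA. Mouse IL-6 and mouse TNF-α were measured by ELISA kits.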

[12] = system: RAW264.7 cells; test: MTT cell viability, RAW264.7 cells; type: cell-based, murine; conditions: 50 μM
How it was run: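 MTT colourimetric viability assay. HEK-Blue hTLR4 cells (high-glucose DMEM, 10% FBS, normocin) seeded at 5 × 10^4/well. RAW264.7 cells seeded at 2 × 10^5/well. Both grown overnight before exposure to test compound.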

[13] = system: TLR7/8; test: TNF-α secretion, R848; type: cell-based, murine; conditions: TIP3 at 50 μM
How it was run: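 RAW264.7 cells seeded at 2 × 10^5/well (96-well) or 5 × 10^5/well (24-well), grown overnight, then treated with test compound. Stimulus: poly(I:C), CpG-ODN (15), FSL-1 (16) or R848 (17). Supernatant cytokines read after 24 h by mouse ELISA kits (IFN-β, IL-6, TNF-α). Cells kept at 37 °C, 5% CO2.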

[14] = system: TNFR-mediated NLRP3 inflammasome; test: NLRP3 inflammasome activation, IL-1β secretion, TNF-α-primed THP-1 cells; type: cell-based; conditions: THP-1 primed with recombinant human TNF-α, activated with Nigericin
[15] = PAP-TIP3 10 nmol/g, treatment started from day 35
[16] = TIP3 10 and 50 nmol/g, H&E, five skin samples per group

DYDVCVCH [TIP3]
IL-1β secretion [1]: dose-dependently inhibits IL-1β secretion in LPS-primed cells
cell viability [2]: substantial reproducible outcomes were observed in terms of cell viability
IL-8 secretion [3]: did not hinder the secretion of IL-8
LPS-induced extracellular NO [4]: significant reduction
inhibition of LPS-induced SEAP activity (NF-κB) [5]: hampered the LPS-induced SEAP activity in a dose-dependent manner
effect relative to MTX ([6]; TIP3 10 nmol/g vs MTX 10 μg/g): relatively weaker effect than did the MTX-treated group
spleen weight ([6]; TIP3 50 nmol/g i.p.): significantly decreasing the spleen weight (almost to the weight of normal murine spleen)
body weight ([6]; TIP3 50 nmol/g i.p., vs MTX and TIP3 10 nmol/g): underwent a weight loss as compared to the MTX- and TIP3 (10 nmol/g)-treated groups
inflammation severity of back skin ([6]; TIP3 10 or 50 nmol/g daily): reversal of inflammation severity
PASI score ([6]; TIP3 10 or 50 nmol/g i.p.): did not significantly reduce the PASI score starting from day 2
splenomegaly ([6]; TIP3 10 or 50 nmol/g i.p.): remarkably prevented splenomegaly in a dose-dependent manner
bone destruction recovery (knee joint) ([7]; TIP3 10 nmol/g, micro-CT): remarkable recovery from the bone destruction
inflammation score ([7]; TIP3-treated CIA mice, Fig. 4j synovial hyperplasia score): significantly lower inflammation score
synovial hyperplasia score ([7]; prolonged TIP3 treatment): substantially reduces inflammation
IL-1β mRNA expression [8]: inhibited LPS-induced mRNA expression
IL-6 mRNA expression [8]: inhibited LPS-induced mRNA expression
IL-8 mRNA expression [8]: inhibited LPS-induced mRNA expression of these cytokines and of IL-8
TNF-α mRNA expression [8]: inhibited LPS-induced mRNA expression
arthritis index, postarthritis phase treatment [9, 15]: significantly inhibited when compared with the CIA mice
body weight, postarthritis phase treatment [9, 15]: did not observe any significant change in body weight
paw volume, postarthritis phase treatment [9, 15]: significantly inhibited when compared with the CIA mice
loss of body weight ([9]; TIP3 10 nmol/g or MTX 2 mg/kg, i.p. daily from day 22): not observed
arthritis index ([9]; TIP3 10 nmol/g or MTX 2 mg/kg, i.p. daily from day 22, maximal score 16): significantly decreased
relative paw volume (large paw volume) ([9]; TIP3 10 nmol/g or MTX 2 mg/kg, i.p. daily from day 22, plethysmometer): TIP3 (10 nmol/g)- and MTX-injected mice did not
induction of RA (arthritic symptoms) ([9]; i.p. once a day from day 22, vs CIA mice): significantly attenuated
thickness of the dermis [10, 16]: noticeably attenuated thickness of the epidermis (yellow arrowheads) and dermis
thickness of the epidermis [10, 16]: noticeably attenuated thickness of the epidermis
overexpression of CD4 in skin ([10]; immunohistochemistry): effectively attenuated the overexpression of CD68, CD4
overexpression of CD68 in skin ([10]; immunohistochemistry): effectively attenuated the overexpression of CD68
overexpression of IL-17 in skin ([10]; immunohistochemistry): effectively attenuated the overexpression of CD68, CD4, and IL-17
LPS-induced IFN-α secretion [11]: significantly prevented in vitro production of proinflammatory cytokines (TNF-α and IL-6) and IFN-α and -β in a dose-dependent manner
LPS-induced IFN-β secretion [11]: significantly prevented in vitro production of proinflammatory cytokines (TNF-α and IL-6) and IFN-α and -β in a dose-dependent manner
LPS-induced IL-6 secretion [11]: significantly prevented in vitro production of proinflammatory cytokines (TNF-α and IL-6) and IFN-α and -β in a dose-dependent manner
LPS-induced TNF-α secretion [11]: significantly prevented in vitro production of proinflammatory cytokines (TNF-α and IL-6) and IFN-α and -β in a dose-dependent manner
cell viability / toxicity [12]: did not have any toxic effects
TNF-α secretion mediated by TLR7, TLR8 [13]: somewhat weak inhibition
IL-1β secretion [14]: not in the TNF-α-primed cells
